Screening results (PubChem BioAssay)
MT1-MMP act inh = blockers of MT1-MMP proenzyme processing, primary screen, HT1080 RFP-PRO-GFP cells, GFP/RFP fluorescence; GFP/RFP ratio fluorescence, overnight; percent of plate control window, DMSO zero; GFP/RFP ratio change, % at 20 µM; Matrix metalloproteinase-14 (Homo sapiens), P50281; 0.061% of 360,000 active;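 active = GFP/RFP ratio change of at least 30% with cell ATP level not reduced by more than half and red fluorescence within 50% of control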
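system = RFP-PRO-GFP reporter HT1080 cells | dosing = 20 µM single dose, 1% DMSO | timing = overnight cell settling, then overnight compound exposure, 37 °C, 5% CO2 | read-out basis = GFP/RFP fluorescence ratio | controls = DMSO and RFP-L50D-GFP cell wells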
CTSL1 counter = Fasciola hepatica cathepsin L1 inhibitors, primary screen, counter-screen for PFM18AAP inhibitor project, biochemical, QFRET, fluorogenic peptide substrate; recombinant F. hepatica cathepsin L1, Z-Leu-Arg-MCA fluorescence; inhibition, % at 5.96 µM; 0.49% of 300,000 active; AID 1906, 2009;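 active = inhibition above the mean of all tested compounds plus 3 SD, set per screening campaign, cut at about 17% in these data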;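 also: 0% = plate median of test compound wells and 100% = 1 µM Z-Phe-Ala-diazomethylketone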
NRP1-CendR mod = modulators of CendR peptide binding to NRP-1, primary screen, biochemical, fluorescence polarization, uHTS; FAM-RPARPAR peptide binding to NRP-1; 0.85% of 360,000 active; AID 602438, 2012; inhibition, % at 25 µM;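 active = inhibition or corrected inhibition above about 18%, plus a signal ratio from 0.5 to 1.5, limit read from the data, passing the limit was not always enough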
Target sequence (O14786 whole entry, looked up): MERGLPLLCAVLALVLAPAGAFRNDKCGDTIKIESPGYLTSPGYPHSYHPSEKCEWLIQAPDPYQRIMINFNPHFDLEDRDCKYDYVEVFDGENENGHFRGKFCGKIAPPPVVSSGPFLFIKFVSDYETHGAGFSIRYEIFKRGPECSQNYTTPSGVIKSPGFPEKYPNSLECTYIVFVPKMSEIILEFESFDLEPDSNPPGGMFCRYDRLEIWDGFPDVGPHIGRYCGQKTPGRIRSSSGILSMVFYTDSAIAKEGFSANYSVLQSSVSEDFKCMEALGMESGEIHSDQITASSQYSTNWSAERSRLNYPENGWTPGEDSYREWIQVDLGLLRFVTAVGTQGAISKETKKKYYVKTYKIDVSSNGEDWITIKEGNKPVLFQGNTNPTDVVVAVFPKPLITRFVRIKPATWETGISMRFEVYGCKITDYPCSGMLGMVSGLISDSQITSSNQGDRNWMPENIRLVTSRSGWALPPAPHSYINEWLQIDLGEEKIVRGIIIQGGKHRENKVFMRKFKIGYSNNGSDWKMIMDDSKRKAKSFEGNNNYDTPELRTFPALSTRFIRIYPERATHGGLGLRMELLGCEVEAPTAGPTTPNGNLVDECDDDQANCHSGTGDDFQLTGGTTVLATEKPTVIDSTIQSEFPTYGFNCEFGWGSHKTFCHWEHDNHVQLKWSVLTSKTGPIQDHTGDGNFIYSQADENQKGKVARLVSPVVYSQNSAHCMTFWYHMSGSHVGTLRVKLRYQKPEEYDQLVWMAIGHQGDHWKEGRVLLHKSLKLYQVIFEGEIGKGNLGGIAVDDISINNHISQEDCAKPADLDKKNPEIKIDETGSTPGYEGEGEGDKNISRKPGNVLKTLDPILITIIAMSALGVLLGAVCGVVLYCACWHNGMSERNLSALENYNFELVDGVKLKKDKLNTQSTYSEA
UCH37 inh = inhibitors of human UCH37 deubiquitinase, primary screen, biochemical, Ub-AMC cleavage, fluorescence. Ubiquitin carboxyl-terminal hydrolase isozyme L5 (Homo sapiens), Q9Y5K5. purified proteasome/UCH37. 0.33% of 330,000 active. inhibition, % (concentration not given with the values);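 active = mean inhibition over replicate wells above about 20%, limit read from the data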;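 also: 0% = compound-free wells with enzyme and 100% = wells lacking proteasome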
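Schedule: 30 min plus 25 min, room temperature / Material: human UCH37 within purified proteasomes / Technique: AMC fluorescence intensity at 355/460 nm / Buffer or medium: pH 7.4 Tris-HCl (50 mM) with ovalbumin, ATP-MgCl2, DTT / Controls: wells without proteasome as full block, compound-free enzyme plus substrate as uninhibited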
DAGLB inh = DAGLB lipase inhibitors, primary screen, biochemical, fluorescence, HTS. HEK293T DAGLB membrane lysate, EnzChek fluorogenic substrate. inhibition, % at 5.17 µM. 0.059% of 340,000 active; in the data active = inhibition above about 34%;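 also: 0% = enzyme with vehicle and 100% = wells lacking enzyme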
Starred values were filed as active, the others as inactive; i = inactive; nt = not tested or not shown. Rows were chosen to be rich in hits. Some 1.5% of all compounds tested hit in one or more screens of this group.

SMILES	MT1-MMP act inh	CTSL1 counter	NRP1-CendR mod	UCH37 inh	DAGLB inh
Cc1cc(C(=O)NN=Cc2ccco2)c2ccccc2n1	nt	nt	nt	2.4	nt
COC1=C(Br)C(=O)c2ncccc2C1=O	2.9	nt	36.5*	nt	-16.1
CSc1ccc(NC(=O)C2(C)CCN2C(=O)c2ccccc2CCc2ccccc2)cc1 (stereo not drawn)	2.1	nt	41.5*	nt	nt
Cc1ccc(-c2ccc(C(=O)NCc3ccccc3)o2)c2ccccc12	-2.1	7.8	-1.5	-18.8	-8.4
CCN1C(=O)C(=Cc2cccc(OC)c2Oc2ccc([N+](=O)[O-])cc2[N+](=O)[O-])SC1=S	-2.6	0.5	25.1*	7.9	10.1
CC1(C)C2CC=C(C=NNC(=O)c3ccc(Cl)cc3)C1C2 (stereo not drawn)	nt	nt	nt	0.7	nt
Cc1cc(-c2ccc(F)cc2)nc2cc(C(N)=O)nn12	-8.0	5.7	26.1*	-18.5	0.4
Cc1ccc(Nc2c(-c3ccccn3)nc3ccc(C)cn23)cc1	7.7	19.1*	-1.6	-17.2	2.9
COc1cc(Br)c(C(=O)c2nccc3cc(OC)c(OC)cc23)cc1OC	2.6	103.0*	20.6	nt	-8.8
COc1ccc(Cl)cc1NC(=O)c1cccc(-n2cnnn2)c1	1.6	nt	22.4*	-5.5	1.8
CC(=NNC(=O)C1CC1c1ccccc1)c1ccc(C)s1 (stereo not drawn)	nt	nt	nt	-2.5	nt
COc1cccc(OCCn2cc(C=NNC(=O)c3ccncc3)c3ccccc32)c1	nt	nt	nt	7.2	nt
CCOC(=O)C=c1sc(=Cc2ccc(C(=O)OC)cc2)c(=O)n1CC(=O)Nc1ccccc1	nt	nt	nt	-3.9	nt
Cc1nc(SCc2ccc(O)c([N+](=O)[O-])c2)c([N+](=O)[O-])[nH]1	0.0	4.7	-2.9	20.3*	1.9
COC(=O)c1cc2ccccc2c([N+](=O)[O-])c1O	0.2	nt	22.7*	5.5	5.1
CN(C)S(=O)(=O)N1CCN(c2ccc([N+](=O)[O-])c(N3CCOCC3)c2)CC1	-1.5	4.1	9.4	10.5	-0.5
O=C(OCc1cc2ccccc2[nH]c1=O)c1ccncc1	0.9	-4.1	31.8*	-4.6	-2.2
CCOC(=O)C(C(=O)OCC)N(C#N)c1nc(C)cc(C)n1	2.0	21.1*	1.2	1.2	2.1
CCOc1cc(C=NNC(=O)c2ccc(O)cc2)ccc1Oc1nc(Cl)ncc1F	nt	nt	nt	0.6	nt
CCCCOc1ccc(S(=O)(=O)N2CCN(c3ccc(N4CCN(CC)CC4)nn3)CC2)cc1	-2.1	18.0*	4.3	-64.2	1.0
COc1ccc(NC(=O)COC(=O)[C@@H]2CCCN2C(=O)c2cccs2)cc1	3.0	-10.2	28.8*	1.5	-0.5
COC(=O)C1SCC2C(=O)N(Cc3ccc(Cl)cc3)CC(=O)N21 (stereo not drawn)	0.2	-1.0	-4.3	16.4	-0.4
O=C(C1=C[C@H](c2ccccc2)C[C@H](OCCCCO)O1)N1CCN(Cc2ccc3c(c2)OCO3)CC1	6.5	-2.9	8.5	3.9	-0.6
O=C(NCCN1CCCCCC1)C1CCN(S(=O)(=O)N2CCOCC2)CC1	2.4	0.4	22.6*	5.2	1.1
Cc1ccc(S(=O)(=O)N2CCOCC2)cc1NCC(=O)Nc1ccc(OC(F)(F)F)cc1	2.8	nt	19.8*	0.4	-0.2
SMILES	MT1-MMP act inh	CTSL1 counter	NRP1-CendR mod	UCH37 inh	DAGLB inh
CCCN(C(=O)CSCc1ccc(Cl)cc1)c1c(N)n(Cc2ccccc2)c(=O)[nH]c1=O	1.3	4.8	26.8*	nt	0.3
COc1ccc(OC)c(C=NNC(=O)Cc2nc3ccccc3[nH]2)c1	nt	nt	nt	i	nt
COc1ccc(C=Nn2cncn2)cc1COc1ccc(NC(C)=O)cc1	nt	nt	nt	2.1	nt
CCN(CC)S(=O)(=O)c1cccc(NC(=O)COC(=O)c2cc(C)oc2C)c1	-4.7	-16.4	-4.8	1.1	-2.0
COC(=O)Oc1ccc(C=NNC(=O)CN(c2ccccc2Cl)S(C)(=O)=O)cc1OC	nt	nt	nt	5.0	nt
CC(OC(=O)c1ccc([N+](=O)[O-])s1)C(=O)NC1CCCCC1C (stereo not drawn)	4.0	nt	-20.8	22.6*	-2.1
NNc1ncnc2c1cnn2-c1ccccc1	-3.9	2.0	28.1*	-3.2	-1.2
N#Cc1c(-c2ccccc2)[nH]c(=O)[nH]c1=O	1.2	-4.8	27.4*	4.0	0.5
Cc1[nH]c2ccccc2c1C=NNc1nc(Nc2ccccc2)nc(N2CCOCC2)n1	nt	nt	nt	2.4	nt
C=CCNC(=S)N=c1ccccn1C	nt	nt	nt	6.2	nt
CC(=O)Nc1ccc(C(C)=NNC(=O)CN(c2ccccc2Br)S(C)(=O)=O)cc1	nt	nt	nt	1.8	nt
N#C/C(=C\c1ccccc1)C(=O)N1CCC(C(N)=O)CC1	-5.7	-4.9	0.3	5.7	-1.0
Cc1cn([C@H]2C[C@H](O)[C@@H](CCC(=O)NCc3cccc4ccccc34)O2)c(=O)[nH]c1=O	0.8	nt	-3.9	nt	nt
COc1cccc(C=NNC(=O)CCc2c(C)n[nH]c2C)c1O	nt	nt	nt	-5.7	nt
Cn1c(-c2ccc([N+](=O)[O-])cc2)nc2ccccc21	-2.0	0.6	12.5	7.9	-2.8
COc1cccc(C=Nn2c(-c3cc(C)[nH]n3)n[nH]c2=S)c1	nt	nt	nt	3.0	nt
Cc1ccccc1N1C(=O)c2ccccc2NC1c1ccncc1 (stereo not drawn)	0.6	-1.8	28.0*	-27.4	1.7
CC(=NNC(=O)CNc1cccc(C)c1)c1ccc(Br)s1	nt	nt	nt	2.7	nt
Cc1cc(-c2ccc(S(=O)(=O)NCc3ccc(F)cc3)cc2)on1	4.3	-2.2	19.2	6.3	-1.4
NC(=NOC(=O)Cc1ccccc1)c1ccc([N+](=O)[O-])cc1	nt	nt	nt	5.2	nt
O=C(NCc1cccs1)c1ccc(Cl)c(S(=O)(=O)N2CCOCC2)c1	3.1	nt	30.8*	nt	0.2
C[C@H](NC(=O)CCC1CCC(=O)N1)c1ccccc1 (stereo partly drawn)	0.8	-1.9	19.1*	1.6	1.3
CCN(CC)S(=O)(=O)c1ccc2nnn(OCC(=O)Nc3cccc(C#N)c3)c2c1	10.8	80.6*	12.2	4.1	-2.5
CCOC(=O)c1ccc(NC(=O)C2(c3ccccc3)CCOCC2)cc1	-4.4	-1.8	30.9*	2.6	1.9
COc1ccc(COC(=O)NNC(=O)c2ccccc2Cl)cc1	2.7	52.4*	2.6	0.5	-3.2
CCCC(=O)N1c2ccccc2C(=C2SC(C(=O)OC)=C(C(=O)OC)S2)C(=S)C1(C)C	13.0	-1.2	16.9	4.8	-3.2
O=[N+]([O-])c1ccc(C=Nn2c(C3CCCCC3)n[nH]c2=S)cc1	nt	nt	nt	4.3	nt
O=C(CNC(=O)c1cccc(Br)c1)NN=Cc1cn[nH]c1-c1ccccc1	nt	nt	nt	3.7	nt
